Measurements as given in ChEMBL document CHEMBL1130266, “Monoaryl- and bisaryldihydroxytropolones as potent inhibitors of inositol monophosphatase” (J Med Chem, 1997).

experiment: Concentration required to inhibit the activity of inositol monophosphatase by 50%
How it was run: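 Human recombinant IMPase expressed in E. coli and purified to homogeneity. […] Enzyme adjusted so ≤10% substrate used. Duplicate rates at six inhibitor concentrations plus no-inhibitor control, fitted to v = V0/(1+[I]/IC50).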

Compound | IC50 [µM]
O=c1c(O)c(-c2cc3ccccc3o2)cc(-c2cc3ccccc3o2)c(O)c1O | 40
O=Cc1cccc(-c2cc(-c3cccc(C=O)c3)c(O)c(=O)c(O)c2O)c1 | > 100
O=c1ccc(-c2cccc(-c3nnc(-c4ccc5ccccc5c4)o3)c2)c(O)c(O)c1O | 40
O=c1ccc(-c2ccc3ccccc3c2)c(O)c(O)c1O | > 100
O=c1c(O)c(-c2ccccc2F)cc(-c2ccccc2F)c(O)c1O | > 200
NCCc1ccc(-c2ccc(=O)c(O)c(O)c2O)cc1 | 90
CC(=O)Nc1cccc(-c2ccc(=O)c(O)c(O)c2O)c1 | 20
O=c1ccc(-c2ccc(O)cc2)c(O)c(O)c1O | 10
O=c1c(O)c(-c2ccc(C(F)(F)F)cc2)cc(-c2ccc(C(F)(F)F)cc2)c(O)c1O | 200
O=c1c(O)c(-c2ccc(O)cc2)cc(-c2ccc(O)cc2)c(O)c1O | 10
O=c1ccc(-c2cncnc2)c(O)c(O)c1O | 10
O=c1c(O)c(O)ccc(-c2cccc(O)c2O)c1O | 7
O=c1c(O)c(O)ccc(-c2ccsc2)c1O | 25
O=c1c(O)cccc(O)c1O | 10
O=c1c(O)c(O)ccc(-c2ccc(C(F)(F)F)cc2)c1O | 130
N#Cc1cccc(-c2ccc(=O)c(O)c(O)c2O)c1 | 4
O=Cc1cccc(-c2ccc(O)c(O)c(=O)c2O)c1 | 20
O=c1c(O)c(O)ccc(-c2cc(C(F)(F)F)cc(C(F)(F)F)c2)c1O | 10
O=c1c(O)c(-c2cccc(-c3nnc(-c4ccc5ccccc5c4)o3)c2)cc(-c2cccc(-c3nnc(-c4ccc5ccccc5c4)o3)c2)c(O)c1O | > 200

Compound | IC50 [µM]
O=c1ccc(-c2cccc3ccccc23)c(O)c(O)c1O | 20
O=c1c(O)c(-c2ccsc2)cc(-c2ccsc2)c(O)c1O | 35
O=c1cccc(-c2ccccc2)c(O)c1O | 200
O=c1c(O)c(-c2cccc(C(F)(F)F)c2)cc(-c2cccc(C(F)(F)F)c2)c(O)c1O | > 200
O=c1ccc(-c2ccccc2F)c(O)c(O)c1O | 65
O=c1c(O)c(-c2cc(C(F)(F)F)cc(C(F)(F)F)c2)cc(-c2cc(C(F)(F)F)cc(C(F)(F)F)c2)c(O)c1O | 70
O=c1c(O)c(-c2ccc3ccccc3c2)cc(-c2ccc3ccccc3c2)c(O)c1O | > 100
O=c1c(O)c(O)ccc(-c2cccc([N+](=O)[O-])c2)c1O | 8
O=c1c(O)c(O)ccc(-c2cc3ccccc3o2)c1O | 7
O=c1c(O)c(Br)cc(Br)c(O)c1O | 10
CC(=O)Nc1cccc(-c2cc(-c3cccc(NC(C)=O)c3)c(=O)c(O)c(O)c2O)c1 | 65
O=c1c(O)c(O)ccc(-c2cccs2)c1O | 15
N#Cc1cccc(-c2cc(-c3cccc(C#N)c3)c(O)c(=O)c(O)c2O)c1 | 30
O=c1c(O)c(-c2cccc3ccccc23)cc(-c2cccc3ccccc23)c(O)c1O | > 100
O=c1ccc(CCCCO)c(O)c(O)c1O | 5
O=c1ccc(-c2ccccc2)c(O)c(O)c1O | 20
O=c1c(O)c(O)ccc(-c2cccc(C(F)(F)F)c2)c1O | 10
O=c1c(O)c(-c2cccc([N+](=O)[O-])c2)cc(-c2cccc([N+](=O)[O-])c2)c(O)c1O | 20
O=c1c(O)c(O)ccc2cc(O)c(O)c(O)c12 | > 200
